High-throughput results as filed in PubChem.
This is one part of a sample in which hits are shown more often than they occur.
T cruzi inh: T. cruzi replication inhibition; actives 1.4% (n = 300,000); inhibition, % (no concentration beside the values); AID 1885; T. cruzi beta-gal in NIH3T3, luminescence, 90 h;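 active = mean inhibition across valid replicates above about 55%, limit read from the data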;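 also: signal also drops with host cell toxicity which is not excluded here; higher percent means less beta-gal luminescence so fewer parasites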
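System: Mouse NIH/3T3 fibroblasts infected with β-gal-expressing T. cruzi Tulahuen C4 | Quantity: NIH/3T3 cells, 5,000 per well | Reagent: 5000 reporter trypomastigotes per well | Dosing: Compound pinned at 50 nL/well, DMSO | Schedule: 3 h host attachment, then at least 90 h co-culture | Detection: GalScreen luminescence, 60 min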
Lmaj promast: reduces viability of Leishmania major promastigotes. inhibition, % at 10 µM. actives 9% (n = 200,000). resazurin fluorescence viability. AID 1063; in the data active = inhibition above about 50%;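 also: promastigotes grown with compound for 44 hours at 28 °C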
Hsp70 act: Hsp70 transcriptional activation, primary screen | HeLa Hsp70 promoter luciferase reporter, luminescence; scaled: vehicle 0, proteasome-inhibitor control 100% | activation, % at 10 µM | actives 0.04% (n = 200,000) | AID 1203;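 active = activation above the mean across all tested compounds plus 3 SD, cutoff set per campaign, cut at about 5.5% in these data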
HSF1 inhib: HSF1 inhibition | actives 0.77% (n = 300,000) | NIH3T3-HGL HSE-luciferase, MG132-induced, luminescence 8 h; hits give low values | activity change, negative = inhibition, % at 7.5 µM (by protocol);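 active = more than half of replicate wells show activity change below -50%, luminescence cut by over half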;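 also: luciferase reports HSF-1 transcriptional activity via heat shock element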
HSF1 activator: increases HSF-1 driven luciferase reporter signal | AID 504408 | actives 1.7% (n = 300,000) | NIH3T3-HGL HSF-1 luciferase reporter, MG132, 8 h; 100% = twice DMSO control signal | activation, % at 9 µM;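 active = mean replicate activation of at least 50% with a set share of replicates each reaching 50%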
Numbers stand for hits.

FC(F)(F)c1cc(-c2ccc(Cl)cc2)nc(NCc2cccnc2)n1 was read as T cruzi inh 70, Lmaj promast inactive, Hsp70 act inactive, HSF1 inhib inactive and HSF1 activator inactive.
For Cc1cc(C)nc(NC(N)=NCCc2c[nH]c3ccccc23)n1 the results were T cruzi inh inactive, Lmaj promast 78.2, Hsp70 act inactive, HSF1 inhib inactive and HSF1 activator inactive.
`Cc1ccc(CCNC(=O)Cn2cccc2)cc1` gave T cruzi inh inactive, Lmaj promast inactive, Hsp70 act inactive, HSF1 inhib inactive and HSF1 activator 51.6.
`Cn1c(N)c(C(=O)COC(=O)[C@H](Cc2ccccc2)N2C(=O)c3ccccc3C2=O)c(=O)n(C)c1=O` gave T cruzi inh inactive, Lmaj promast inactive, Hsp70 act inactive, HSF1 inhib inactive and HSF1 activator inactive.
`O=C(Nc1ccc(S(=O)(=O)NCC2CCCO2)cc1)c1ccccc1` (stereo not given) gave T cruzi inh inactive, Lmaj promast inactive, Hsp70 act inactive, HSF1 inhib -65 and HSF1 activator inactive.
For Cc1nc2ccc(N)cc2c(=O)n1Cc1ccc(Cl)cc1 the results were T cruzi inh inactive, Lmaj promast inactive, Hsp70 act inactive, HSF1 inhib inactive and HSF1 activator inactive.
For CC(C)Oc1ccc(C(=O)NC2CCN(Cc3ccccc3)CC2)cc1 the results were T cruzi inh inactive, HSF1 inhib inactive and HSF1 activator inactive.
C=CC[n+]1c(-c2ccc(Cl)cc2Cl)csc1Nc1ccc(NC(C)=O)cc1 was read as T cruzi inh inactive, Lmaj promast 53, Hsp70 act inactive, HSF1 inhib inactive and HSF1 activator inactive.
Screening CC(C)(C)C1CCC(OCC(O)CN2CCN(c3ccccn3)CC2)CC1 (stereo not given) returned T cruzi inh inactive, Lmaj promast 93.7, Hsp70 act inactive, HSF1 inhib inactive and HSF1 activator inactive.
`O=Cc1c(OCc2ccccc2)ccc2ccccc12` gave T cruzi inh inactive, Lmaj promast 81.9, Hsp70 act inactive, HSF1 inhib inactive and HSF1 activator inactive.
COc1cccc(CN2CCNC(=O)C2CC(=O)NCc2cn3ccc(C)cc3n2)c1OC (stereo not given) was read as T cruzi inh inactive, HSF1 inhib inactive and HSF1 activator inactive.
`Cc1ccccc1NC(=O)N1C2CCCC1CC(NC(=O)C1CC1)C2` (stereo not given) gave T cruzi inh inactive, Lmaj promast inactive, Hsp70 act inactive, HSF1 inhib -69.9 and HSF1 activator inactive.
Screening Cc1ccnc(NC(=O)c2cc([N+](=O)[O-])cc([N+](=O)[O-])c2)c1 returned T cruzi inh 60, Lmaj promast 67, Hsp70 act inactive, HSF1 inhib inactive and HSF1 activator inactive.
`CC1(C(=O)NCC2CCCO2)Oc2cccnc2NC1=O` (stereo not given) gave T cruzi inh inactive, Lmaj promast inactive, Hsp70 act inactive, HSF1 inhib inactive and HSF1 activator inactive.
`C=CCSc1nnc2nc3[nH]c4c(C)cccc4c3nn12` gave T cruzi inh inactive, Lmaj promast 72, Hsp70 act inactive, HSF1 inhib inactive and HSF1 activator inactive.
`COc1ccc(COC(=O)c2cccc(S(=O)(=O)N3CCCC3)c2)cc1F` gave T cruzi inh inactive, HSF1 inhib inactive and HSF1 activator inactive.
`Cc1c(OCC(=O)NCCCn2ccnc2)ccc2c3c(c(=O)oc12)CCCC3` gave T cruzi inh inactive, HSF1 inhib inactive and HSF1 activator 57.2.
CCCCc1ccc(NC(=S)Nc2ccc(Cl)c(S(=O)(=O)N(C)C)c2)cc1 was read as T cruzi inh inactive, Lmaj promast 86.9, Hsp70 act inactive, HSF1 inhib inactive and HSF1 activator inactive.
For CCC(=O)Nc1ccc(-c2cc3ccccc3oc2=O)cc1 the results were T cruzi inh inactive, Lmaj promast inactive, Hsp70 act inactive, HSF1 inhib inactive and HSF1 activator inactive.
`CC1=CN2C(=N)/C(=C/c3cn(CCCOc4ccccc4C)c4ccccc34)C(=O)N=C2S1` gave T cruzi inh inactive, Lmaj promast inactive, Hsp70 act inactive, HSF1 inhib inactive and HSF1 activator inactive.
Screening CCCCCCCCCCCCOC(=O)C[N+](C)(C)C returned HSF1 inhib inactive and HSF1 activator inactive.
`O=S(=O)(c1ccccc1)N1CCN(C(c2ccccc2)c2ccc(OC(F)(F)F)cc2)CC1` (stereo not given) gave T cruzi inh inactive, HSF1 inhib inactive and HSF1 activator inactive.
For Cc1cccc(NC(=S)NC(C)CCc2ccccc2)c1 (stereo not given) the results were T cruzi inh inactive, Lmaj promast 78, Hsp70 act inactive, HSF1 inhib inactive and HSF1 activator inactive.
O=C(C1CCCO1)N1CCN(C(=S)Nc2ccccc2)CC1 (stereo not given) was read as T cruzi inh inactive, Lmaj promast 53, Hsp70 act inactive, HSF1 inhib inactive and HSF1 activator inactive.
`Cn1cc(S(=O)(=O)Nc2cccc3ccccc23)c(=O)n(C)c1=O` gave T cruzi inh inactive, HSF1 inhib inactive and HSF1 activator inactive.
Cc1coc(NC(=O)CSc2nc(-c3ccc(Cl)cc3)cc(C(F)(F)F)c2C#N)n1 was read as T cruzi inh inactive, Lmaj promast inactive, Hsp70 act inactive, HSF1 inhib -69 and HSF1 activator inactive.
`Cn1c(/C=C/c2ccc(Br)cc2)nc2ccccc2c1=O` gave T cruzi inh inactive, HSF1 inhib inactive and HSF1 activator 61.
For O=C(NCCN1CCOCC1)c1ccc2c(c1)N(Cc1c(F)cccc1Cl)C(=O)c1ccccc1S2 the results were T cruzi inh inactive, Lmaj promast 100, Hsp70 act inactive, HSF1 inhib inactive and HSF1 activator inactive.
For COc1cnn(-c2cc(Oc3ccc(C)cc3)ncn2)c(=O)c1Cl the results were T cruzi inh inactive, Lmaj promast inactive, Hsp70 act inactive, HSF1 inhib inactive and HSF1 activator 95.
For Cc1nnc(N/N=C/c2ccccc2O)n1N the results were T cruzi inh inactive, Lmaj promast inactive, Hsp70 act inactive, HSF1 inhib inactive and HSF1 activator 71.
`c1ccc(NC2=NCCCCS2)cc1` gave T cruzi inh inactive, Lmaj promast inactive, Hsp70 act inactive, HSF1 inhib inactive and HSF1 activator inactive.
`CC1(C)CC(=O)c2cc(C(=O)NCc3ccco3)c(=O)n(-c3ccc(Cl)cc3)c2C1` gave T cruzi inh inactive, Lmaj promast inactive, Hsp70 act inactive, HSF1 inhib inactive and HSF1 activator inactive.
For O=C(Nc1ccc(S(=O)(=O)N2CCOCC2)cc1)c1ccc([N+](=O)[O-])o1 the results were T cruzi inh inactive, HSF1 inhib inactive and HSF1 activator 123.
Screening COc1ccc(C2c3[nH]c4ccccc4c3CCN2Cc2cccn2-c2ncccn2)cc1C (stereo not given) returned T cruzi inh 79, Lmaj promast 71, Hsp70 act inactive, HSF1 inhib inactive and HSF1 activator inactive.
`CCn1c(=NC(=O)CS(=O)(=O)c2ccccc2)sc2cccc(OC)c21` gave T cruzi inh 58, HSF1 inhib inactive and HSF1 activator inactive.
